Compounds with a hit are over-represented: about 3.5% of the library has one in this group of screens.
MrgX1 PAM: positive allosteric modulators of MrgX1, primary screen, HEK293 cells, Fluo-4 calcium flux | Mas-related G-protein coupled receptor member X1 (Homo sapiens), Q96LB2 | FDSS; stronger effect = higher value | B-score at 10 µM | 310,000 tested, 0.63% active;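 active = plate-corrected calcium response at least 3 library SD above typical, normal starting fluorescence, not activating the receptor alone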;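 also: compound read alongside a low EC10 to EC30 dose of BAM8-22 agonist; peak minus trough fluorescence over baseline measured at the second addition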
Target sequence (Q96LB2 whole entry, looked up): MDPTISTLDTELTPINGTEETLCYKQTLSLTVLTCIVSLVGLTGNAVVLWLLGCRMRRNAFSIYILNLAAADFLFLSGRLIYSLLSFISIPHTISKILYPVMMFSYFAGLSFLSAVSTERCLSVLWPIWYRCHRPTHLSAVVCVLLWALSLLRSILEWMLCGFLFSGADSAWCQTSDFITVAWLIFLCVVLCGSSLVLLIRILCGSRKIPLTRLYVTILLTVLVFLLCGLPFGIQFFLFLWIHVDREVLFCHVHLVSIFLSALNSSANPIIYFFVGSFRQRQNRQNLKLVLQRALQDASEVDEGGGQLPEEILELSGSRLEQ
RGS4 pot: RGS4 potentiators or activators, primary screen, cell-based, HEK293 M3R inducible RGS4, calcium flux; AID 463111, 2010; 310,000 tested, 0.92% active; B-score at 10 µM; carbachol calcium flux Fluo4; stronger effect = lower value;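 active = B-score of the integrated calcium signal more than 4 SD below the library mean, with starting fluorescence not abnormally high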;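 also: negative B-score means reduced calcium response which marks RGS4 activation or potentiation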
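Reagent: ECmax carbachol challenge; Test system: M3R-expressing HEK293 line, RGS4 induced by doxycycline; Schedule: overnight RGS4 induction, 30 min dye load 37 °C, 20 min compound RT; Detection: calcium dye Fluo4 fluorescence; Read-out: Agonist-evoked peak-minus-minimum fluorescence over baseline, integrated ratio, B score.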
MrgX1 ag: agonists of human MrgX1 receptor, primary screen, HEK293 cells, Fluo-4 calcium flux | B-score at 10 µM | Mas-related G-protein coupled receptor member X1 (Homo sapiens), Q96LB2 | 310,000 tested, 0.44% active | Fluo-4 calcium fluorescence, agonist mode; stronger effect = higher value;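 active = calcium response B-score plate-corrected fluorescence ratio at least 3 library SD, with starting fluorescence B-score inside 5 SD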
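Test system: Stable human MrgX1 HEK293 cell line | Schedule: Overnight plating before 1 h dye loading | Read-out basis: Baseline-normalised fluorescence change ratio, B-scored | Detection: Kinetic calcium dye fluorescence, Fluo-4 NW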
MrgX1 antag: antagonists of human MrgX1 receptor, primary screen, HEK293 cells, Fluo-4 calcium flux. Mas-related G-protein coupled receptor member X1 (Homo sapiens), Q96LB2. BAM8-22 antagonism; stronger effect = lower value. B-score at 10 µM. 310,000 tested, 1.3% active;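 active = calcium-response B-score plate-corrected more than 3 library SD below zero, starting fluorescence within 5 deviations, no agonist response on first addition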;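 also: peak minus trough fluorescence over baseline after final BAM8-22 challenge near maximal dose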
RGS4 inh: RGS4 inhibitors, primary screen, cell-based, HEK293 M3R inducible RGS4, calcium flux; Fluo-4 calcium flux; stronger effect = higher value; triggered by carbachol at its EC20; B-score at 10 µM; 310,000 tested, 0.45% active; AID 463165, 2010;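 active = B-score, a plate-corrected calcium signal, over three deviations above library mean, with baseline fluorescence within five deviations of library mean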;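 also: RGS4 expression induced by doxycycline in cells with stable M3 receptor; B-score is computed from the integrated fluorescence ratio over baseline after carbachol; higher B-score means a larger calcium signal and so more RGS4 inhibition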
Target sequence (P49798 whole entry, looked up): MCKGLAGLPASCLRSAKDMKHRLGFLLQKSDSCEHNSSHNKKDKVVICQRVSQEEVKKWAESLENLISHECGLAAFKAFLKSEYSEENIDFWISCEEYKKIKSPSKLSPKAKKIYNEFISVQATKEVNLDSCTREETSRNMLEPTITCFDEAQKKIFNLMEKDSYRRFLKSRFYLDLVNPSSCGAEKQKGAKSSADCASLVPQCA
RGS4 activ val: reduced carbachol calcium response, RGS4-induced M3R cells, confirmation, RGS4 activator project, cell-based, HEK293 M3R/RGS4 inducible, calcium flux, duplicate | carbachol calcium flux Fluo4 | inhibition, % at 10 µM | shares compounds with RGS4 pot | 1,100 tested, 89% active | AID 602282, 2012;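 active = inhibition above 3 SD of the buffer control wells, cut at about 41% in these data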;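 also: signal is the integrated peak-minus-minimum Fluo4 fluorescence over baseline ratio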
RGS4 act ctr: RGS4 activator counter-screen hit in non-induced cells | shares compounds with RGS4 pot | HEK293 M3R non-induced RGS4, Fluo4 calcium flux; after carbachol challenge at its EC90 | inhibition, % at 10 µM | 1,100 tested, 82% active | AID 602283;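 active = inhibition exceeding 3 SD of buffer-only control wells, cut at about 26% in these data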;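 also: percent drop in integrated peak-minus-baseline over baseline Fluo4 ratio after carbachol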
* hit, by the source's call; i = inactive; . = not tested or not shown.

SMILES	MrgX1 PAM	RGS4 pot	MrgX1 ag	MrgX1 antag	RGS4 inh	RGS4 activ val	RGS4 act ctr
Cc1cc(C)c2c(CN3CCN(Cc4ccc5c(c4)OCO5)CC3)cc(=O)oc2c1	i	-8.7*	i	i	i	91*	52*
Cc1cccc(C(=O)NC(=S)NNC(=O)COc2ccc(Cl)cc2)c1	.	-11*	.	.	i	58*	50*
CN(C1CCCCC1)S(=O)(=O)c1cccc2nsnc12	i	i	i	i	i	.	.
CC1CCCCN1C(=O)c1cc2nc(-c3ccccc3)cc(-c3ccccc3)n2n1 (stereo unspecified)	i	-7.9*	i	i	i	74*	0
CCOc1ccc(NC(=O)CCN2CCN(S(=O)(=O)c3ccc(F)cc3)CC2)cc1	i	i	i	i	i	.	.
CC(C)=CCc1c(O)c(CC=C(C)C)c2c(c1O)C(=O)CC(c1ccc(O)cc1)O2 (stereo unspecified)	i	i	i	i	i	.	.
Cc1cc(C(F)(F)F)c(C#N)c(SCC(=O)Nc2nc3ccccc3s2)n1	i	i	i	i	i	.	.
COc1ccc(CC2(CO)COc3ccccc3C2=O)cc1 (stereo unspecified)	i	i	i	i	i	.	.
CN(CC(=O)Nc1cccc(F)c1)CC(=O)Nc1cccc(S(=O)(=O)N2CCCCCC2)c1	i	-7.7*	i	i	i	62*	33*
C=CCOC(=O)C1=C(C)NC(SCC)=C(C#N)C1c1ccc(Cl)cc1 (stereo unspecified)	i	-7.6*	i	i	i	93*	84*
CCCN1CCN(CCCNC(=O)c2ccc3c(Cl)c4c(nc3c2)CCCC4)CC1	i	-8.1*	i	i	i	94*	62*
COc1ccc(C(=O)OCCN2C(=O)c3ccccc3C2=O)cc1	i	-8.7*	i	i	i	40*	84*
CCCc1nc2c(s1)CCc1onc(-c3ccc(Cl)cc3)c1-2	i	i	i	i	i	.	.
S=c1[nH]nc(-c2ccccc2Cl)n1/N=C/C=C/c1ccco1	i	-8.2*	i	i	i	94*	89*
COc1ccc(C(O)(CCN2CCCCC2)C2CCCCC2)cc1 (stereo unspecified)	i	-10*	i	i	i	92*	95*
CSc1ccc2c(c1)C(N1CCN(C)CC1)Cc1ccc(F)cc1S2 (stereo unspecified)	i	-11*	i	i	i	94*	90*
CC(C)CC(NC(=O)c1ccc(Cl)cc1)C(=O)OCC(=O)c1ccc2c(c1)NC(=O)CO2 (stereo unspecified)	i	-12*	i	i	i	90*	80*
CC(Oc1cccc2cccnc12)C(=O)N/N=C/c1ccc2c(c1)OCO2 (stereo unspecified)	i	-13*	i	i	i	0	0
Cc1ccccc1CS(=O)(=O)CCC(=O)NCCCN1CCN(c2ccccc2F)CC1	i	i	i	i	i	.	.
Cc1ccc2c(c1)c(-c1csc(N)n1)c(C)n2C	i	i	i	i	i	.	.
CCOc1cccc(OCCCCN2CCCCC2)c1	i	-7.9*	i	i	i	80*	37*
O=C(C[n+]1cc(-c2ccc(Cl)c(Cl)c2)n2c1CCC2)N1c2ccccc2Sc2ccccc21	i	-11*	i	i	i	93*	95*
COc1cc(OC)c(NC(=O)/C=C/C(=O)O)cc1Cl	i	i	i	i	i	.	.
Cc1ccc(CNC(=O)c2ccc(N3CCC4(CC3)CC(c3ccccc3)=NO4)c(NC(=O)c3c(Cl)cccc3Cl)c2)cc1	i	i	i	i	i	.	.
CC(=O)Oc1ccc2nc(/C=C/c3ccccc3)oc(=O)c2c1	i	i	i	i	i	.	.
SMILES	MrgX1 PAM	RGS4 pot	MrgX1 ag	MrgX1 antag	RGS4 inh	RGS4 activ val	RGS4 act ctr
Cc1ccccc1N1C(=O)c2cc(S(N)(=O)=O)c(Cl)cc2NC1C (stereo unspecified)	i	.	i	i	.	.	.
CCC1Oc2ccccc2C(=O)N(CC(=O)c2ccc3c(c2)OCCO3)C1=O (stereo unspecified)	i	-8.1*	i	i	i	72*	84*
CCOC(=O)C1=C(Cc2ccc(Cl)cc2)C(=O)c2ccccc2C1=O	i	-9.3*	i	-4.5*	i	86*	30*
COCCN(C(=S)Nc1ccc(C)cc1C)C(C)c1ccco1 (stereo unspecified)	i	i	i	i	i	.	.
CC(C)(C#CC(O)(c1ccccc1)c1ccccc1)N1CCCC1	i	-8.9*	i	i	i	92*	87*
CCOC(=O)N1CCN(CCC(=O)Nc2cccc(C)c2)CC1	i	i	i	i	i	.	.
Cc1ccc(OC/C(=N\O)C(C)(C)C)c([N+](=O)[O-])c1	i	i	i	i	i	.	.
O=C(O)c1ccc(N/N=C/c2ccc(OC(=O)c3ccccc3Cl)cc2)cc1	i	-14*	i	i	i	0	0
CN(C)c1ccc(/C=N/n2c(-c3ccccc3Br)n[nH]c2=S)cc1	i	-12*	i	i	i	94*	94*
CCOC(=O)c1cnc2c(Cl)cccc2c1NCCN(C)C	i	i	i	i	i	.	.
Cc1c(NC(=O)c2ccc([N+](=O)[O-])o2)cccc1-c1nc2ncccc2o1	i	i	i	i	i	.	.
O=C(c1ccc(-c2nc3ccccc3s2)o1)N1CCN(c2ccccc2O)CC1	i	-8.3*	i	i	i	86*	53*
CCCCn1c(N)c(N(CCOC)C(=O)CCCc2cccs2)c(=O)[nH]c1=O	i	i	i	i	i	.	.
COc1ccc(NC(=O)c2ccc(NS(=O)(=O)c3c(C)noc3C)cc2)cc1OC	i	i	i	i	i	.	.
O=C(O)CCCCCCCCc1cn(CCc2c[nH]c3ccccc23)nn1	i	i	i	i	i	.	.
CC(C)Cn1c2c(c(O)c(C(=O)Nc3nccs3)c1=O)CCCC2	i	-7.7*	i	i	i	74*	41*

Bioassay records deposited in PubChem BioAssay by Johns Hopkins Ion Channel Center.
